The text below walks through data of ChEMBL document CHEMBL3352563, “Design, synthesis and molecular docking of substituted 3-hydrazinyl-3-oxo-propanamides as anti-tubercular agents” (Bioorg Med Chem Lett, 2014).

Structures are written as SMILES. Converted amounts (≈) assume the structure as drawn.

Test [1] has as its system Mycobacterium tuberculosis. The test can be described thus: Anti-tubercular activity against Mycobacterium tuberculosis H37Rv by resazurin microtitre assay. The format is functional. The gist of the method: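 Value is the minimum inhibitory concentration (MIC) found by the resazurin microtitre (REMA) method.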
A general note: The colour change of resazurin is a common sign of viable cells or microbes.

Test [2] addresses T1, Serine/threonine-protein kinase PknB (Mycobacterium tuberculosis, UniProt P9WI81).
T1 sequence (P9WI81 whole entry): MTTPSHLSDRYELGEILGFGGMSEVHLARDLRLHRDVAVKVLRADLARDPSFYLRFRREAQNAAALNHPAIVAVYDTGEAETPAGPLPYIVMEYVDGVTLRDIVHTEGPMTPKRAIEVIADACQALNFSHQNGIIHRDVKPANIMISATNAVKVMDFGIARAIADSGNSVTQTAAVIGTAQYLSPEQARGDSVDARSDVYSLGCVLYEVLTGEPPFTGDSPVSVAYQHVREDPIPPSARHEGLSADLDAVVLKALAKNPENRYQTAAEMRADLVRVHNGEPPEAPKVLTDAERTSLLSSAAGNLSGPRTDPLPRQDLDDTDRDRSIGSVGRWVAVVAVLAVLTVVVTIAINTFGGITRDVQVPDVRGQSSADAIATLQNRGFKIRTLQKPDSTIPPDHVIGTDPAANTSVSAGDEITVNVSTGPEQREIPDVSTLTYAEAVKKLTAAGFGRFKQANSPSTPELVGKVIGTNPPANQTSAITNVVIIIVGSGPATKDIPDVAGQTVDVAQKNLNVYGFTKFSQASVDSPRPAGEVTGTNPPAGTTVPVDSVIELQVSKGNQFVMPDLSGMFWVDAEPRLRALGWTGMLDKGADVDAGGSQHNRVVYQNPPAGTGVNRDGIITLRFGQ
Nature of the test: Inhibition of Mycobacterium tuberculosis PknB.

As to `NNC(=O)c1ccncc1` [ISONIAZID], it took 0.02 mg/L (≈ 0.146 µM) to inhibit growth in test [1] (MIC).

For the molecule `COc1ccc(NC(=O)CC(=O)NN)c(OC)c1`, the MIC (commonly the least concentration at which growth counts as inhibited) in test [1] is above 100 mg/L. In addition, the Ki (in general, a dissociation constant, usually derived from enzyme kinetics or from competition with a known ligand) in test [2] worked out at 5.25 µM.

In test [1], `NNC(=O)CC(=O)Nc1ccccc1C(=O)O` returned an MIC of 50 mg/L (≈ 211 µM). The same molecule returned a Ki in test [2] of 7.32 µM.

In the case of `NNC(=O)CC(=O)NCc1ccco1`, in test [1], the MIC is above 100 mg/L. The molecule also displayed a Ki in test [2] of 18.5 µM.

Turning to `NNC(=O)CC(=O)Nc1ccc([N+](=O)[O-])cc1`, the MIC in test [1] is above 100 mg/L. The same molecule yielded a Ki in test [2] of 10.8 µM.

In the case of `NNC(=O)CC(=O)Nc1cc(Cl)cc(Cl)c1`, the MIC in test [1] was above 100 mg/L. In test [2], the inhibition constant (Ki) was 7.68 µM.

`NNC(=O)CC(=O)Nc1ccc([N+](=O)[O-])cc1[N+](=O)[O-]` gave an MIC in test [1] above 100 mg/L. The molecule also registered a Ki in test [2] of 6.38 µM.

On to `COc1ccc(OC)c(NC(=O)CC(=O)NN)c1`, for which the MIC in test [1] was above 100 mg/L. In test [2], this molecule registered a Ki of 7.01 µM.

Consider `CCCCc1ccc(NC(=O)CC(=O)NN)cc1`, for which the MIC in test [1] was found to be 12.5 mg/L (≈ 50.1 µM). In test [2], the Ki was determined as 26.5 µM.

The molecule `NNC(=O)CC(=O)Nc1ccc(F)c(Cl)c1` displayed an MIC in test [1] of 50 mg/L (≈ 204 µM). Further, the Ki in test [2] was determined as 3.53 µM.

In test [1], `CO[C@H]1/C=C/O[C@@]2(C)Oc3c(C)c(O)c4c(O)c(c(/C=N/N5CCN(C)CC5)c(O)c4c3C2=O)NC(=O)/C(C)=C\C=C\[C@H](C)[C@H](O)[C@@H](C)[C@@H](O)[C@@H](C)[C@H](OC(C)=O)[C@@H]1C` [RIFAMPIN] gave an MIC of 0.01 mg/L (≈ 0.0122 µM).

Molecule `NNC(=O)CC(=O)Nc1ccc(Cl)c(Cl)c1` came in with an MIC in test [1] above 100 mg/L. This molecule also had a Ki in test [2] of 9.21 µM.

For the molecule `CCCc1ccc(NC(=O)CC(=O)NN)cc1`, inhibition of growth in test [1] (MIC) required 12.5 mg/L (≈ 53.1 µM). This molecule returned a Ki in test [2] of 9.04 µM.

Molecule `CCN(CC)c1ccc(NC(=O)CC(=O)NN)cc1` came in with an MIC in test [1] of 100 mg/L (≈ 378 µM). The molecule further yielded a Ki in test [2] of 13.1 µM.

Regarding `NNC(=O)CC(=O)Nc1ccccc1[N+](=O)[O-]`, the minimum inhibitory concentration (MIC) in test [1] is above 100 mg/L. This molecule also showed a Ki in test [2] of 22.9 µM.

Take `NNC(=O)CC(=O)Nc1ccc(C(=O)O)cc1`: the MIC in test [1] is 12.5 mg/L (≈ 52.7 µM). The same molecule yielded a Ki in test [2] of 3.86 µM.

In test [1], `NNC(=O)CC(=O)Nc1cccc([N+](=O)[O-])c1` returned an MIC above 100 mg/L. In test [2], this molecule gave a Ki of 12.5 µM.

In the case of `NNC(=O)CC(=O)Nc1ccc(S(=O)(=O)O)cc1`, the MIC in test [1] is 50 mg/L (≈ 183 µM). In test [2], this molecule had a Ki of 7.59 µM.
